# Sampled rows, rich in hits. Any-hit rate of the full collection: about 2.1%.
# L929 necroptosis: L929 zVAD cell death inhibition; L929 zVAD necroptosis rescue, ATP luminescence, 24 h; with zVAD 60 µM; viability rescue, % at 10 µM; 220,000 compounds, 0.38% hits; AID 1377;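 active means activation, scaled between plate controls, above about 75%, limit read from the data; inactive means activation under that limit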;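 further: 0% = zVAD with DMSO and 100% = DMSO alone without zVAD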
# RanGTP-Imp inh: inhibitors of RanGTP-importin-beta interaction, primary screen, biochemical, FRET, CFP-Ran, YFP-importin-beta, homogeneous; cell-free CFP-Ran/YFP-importin-beta FRET ratio; inhibition, % (test concentration not listed); 300,000 compounds, 1.1% hits;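 active means more than half of the replicate wells show a fall in the fluorescence ratio signal beyond about 16%, limit read from the data, passing the limit was not always enough; inconclusive means exactly half of the replicate wells pass the set limit; inactive means fewer than half of replicates pass the limit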;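 further: 0% = DMSO wells and 100% = Ran loaded with GDP instead of GTP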
# Runt-CBFb FRET: blocks binding of human RUNX1 Runt domain to CBFb; inhibition, % at 20 µM; 220,000 compounds, 0.46% hits; Cerulean-Runt/Venus-CBFb FRET ratio 530/480, 1 h; AID 1496; Q01196+Q13951;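 active means inhibition over about 50% at 20 µM in the single-dose screen, limit read from the data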;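 further: 0% = DMSO wells and 100% = excess unlabeled CBFb competitor control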
# Target sequence (Q01196 whole entry, looked up, the tested form may be a part): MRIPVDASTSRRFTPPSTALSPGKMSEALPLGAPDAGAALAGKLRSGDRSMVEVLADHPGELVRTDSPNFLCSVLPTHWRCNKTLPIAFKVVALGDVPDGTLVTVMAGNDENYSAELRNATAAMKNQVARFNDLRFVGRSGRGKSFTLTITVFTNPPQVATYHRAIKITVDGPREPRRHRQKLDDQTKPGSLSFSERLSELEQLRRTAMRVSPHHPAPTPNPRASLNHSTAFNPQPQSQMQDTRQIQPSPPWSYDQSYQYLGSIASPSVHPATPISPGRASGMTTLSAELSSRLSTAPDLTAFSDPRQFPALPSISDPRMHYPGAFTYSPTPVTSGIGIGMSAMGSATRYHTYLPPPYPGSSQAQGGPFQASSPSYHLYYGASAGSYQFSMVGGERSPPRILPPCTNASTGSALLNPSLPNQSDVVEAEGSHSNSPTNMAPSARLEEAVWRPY
# Target sequence (Q13951 whole entry, looked up, the tested form may be a part): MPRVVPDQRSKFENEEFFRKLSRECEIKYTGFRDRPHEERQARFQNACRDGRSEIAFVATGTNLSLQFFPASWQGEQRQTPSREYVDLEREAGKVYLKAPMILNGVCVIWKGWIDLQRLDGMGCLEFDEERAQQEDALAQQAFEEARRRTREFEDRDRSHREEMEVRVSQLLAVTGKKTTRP
#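 Assay system: Cerulean-Runt domain fusion protein, energy donor; Signal: fluorescence energy transfer, 422 nm excitation, 530/480 nm emission; Timing: 1 h compound exposure, room temperature; Control set: unlabeled CBFb; Medium: Tris buffer pH 7.5 with salts and BSA; Compound: single test concentration of 20 µM, 1% DMSO final; Probe or stimulus: Venus-CBFb 100 nM.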
# Runt-SMMHC FRET: blocks binding of human RUNX1 Runt domain to CBFb-SMMHC | Cerulean-Runt/Venus-CBFb-SMMHC FRET ratio 530/480, 1 h | 220,000 compounds, 0.74% hits | Q01196+Q13951 | inhibition, % at 20 µM;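 active means mean inhibition across duplicate retests at 20 µM reaching about 50%, limit read from the data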;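 further: 0% = DMSO wells and 100% = wells with excess untagged CBFb-SMMHC; inhibitors lower the FRET ratio by blocking Runt binding to CBFb-SMMHC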
# Hck Nef HTS: human Hck-Nef kinase inhibition; Recombinant Hck-YEEI plus Nef, Z-Lyte FRET kinase assay; inhibition, % at 20 µM; 220,000 compounds, 0.68% hits;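 active means Hck-Nef kinase inhibition above about 50%, limit read from the data; inactive means inhibition below that limit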;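 further: 0% = DMSO with Hck plus Nef and 100% = Hck alone without Nef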
# TNF necrop inh: TNF-alpha cell death inhibition in Jurkat FADD-/- cells | 220,000 compounds, 0.068% hits | Jurkat FADD-/- TNF necroptosis rescue, ATP luminescence, 24 h; 0 = TNF only, 100 = no-TNF cells | activation (protection from cell death), % at 10 µM;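 active means activation, meaning protection from cell death, of at least 50% relative to plate controls; inactive means activation below 50%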;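 further: necroptosis triggered by 40 ng/mL TNF-alpha added together with compound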
# Hck Nef conf: Hck-Nef kinase inhibition, confirmation; Recombinant Hck-YEEI:Nef, Z-Lyte FRET kinase assay; AID 463188; shares compounds with Hck Nef HTS; 1,300 compounds, 28% hits; calls only at 10 µM;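 active means average inhibition of at least 50%, with Z-scores no higher than 3 in both the phospho-tyrosine peptide and fluorescence counterscreens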
# Numbers without * were called inactive; i = inactive; ? = inconclusive; nt = no result shown; + = active, no number.
SMILES,L929 necroptosis,RanGTP-Imp inh,Runt-CBFb FRET,Runt-SMMHC FRET,Hck Nef HTS,TNF necrop inh,Hck Nef conf
CCSC1=N/C(=C\c2ccc(OC)cc2)C(=O)N1,2.6,6.8,0.2,6.6,5.8,1.7,nt
O=C(CCN1CCN(c2ccccc2)CC1)N/N=C/c1ccccc1OC(F)F,1.6,1.0,0.5,4.7,-11.4,0.9,nt
CC(C)CC(=O)Nc1nnc(SCC(=O)Nc2ccc(F)cc2)s1,2.1,0.8,-0.2,1.6,23.3,1.3,nt
CC(=O)N=c1c(C#N)cc2c(=O)n3cccc(C)c3nc2n1Cc1ccco1,-0.8,80.3*,9.6,88.1*,165.4*,-2.6,i
CCOC(=O)c1c(C)oc2c1c(C(c1ccncc1)N1CCOCC1)c(O)c1ccccc12 (stereo unspecified),0.7,nt,11.5,-1.6,116.9*,-0.2,+
COc1cccc(CNC(=O)CSc2ccc(-c3cccs3)nn2)c1,-0.2,-0.5,1.1,-0.3,25.1,0.4,nt
O=C1NN(c2ccccc2)C(=O)/C1=C\c1ccc(-c2cc([N+](=O)[O-])ccc2O)o1,1.8,-3.0,-8.1,-15.2,75.5*,-5.7,+
Cc1cccn2c(=O)c3cc(C#N)c(=NC(=O)c4cccs4)n(CCCOC(C)C)c3nc12,1.0,81.0*,78.8*,88.1*,105.9*,-19.1,i
O=C(Nc1nc2ccsc2c(=O)s1)c1ccco1,0.5,3.6,8.0,15.9,64.7*,-2.7,i
O=c1/c(=C\c2cc([N+](=O)[O-])cc([N+](=O)[O-])c2O)sc2nc3ccccc3n12,0.2,nt,24.7,30.9,70.8*,0.7,+
CSc1nc(N)c2c(n1)OC(N)=C(C#N)C2c1cccnc1 (stereo unspecified),0.9,105.1*,1.6,2.5,7.7,6.2,nt
CC(=O)N(/N=C1\Sc2ccccc2C1=O)c1ccc(C)cc1C,-0.2,3.4,18.1,6.7,5.0,-4.2,nt
COc1ccc(C(=O)CSc2nnc(-c3ccco3)c(-c3ccco3)n2)cc1,0.3,-1.3,20.6,6.1,85.0*,-3.4,i
O=C(NCc1cccs1)C1CCCN(c2ncccn2)C1 (stereo unspecified),1.2,-1.6,0.5,-3.1,0.3,1.0,nt
C=CCn1c(C)cc(C(=O)Cn2ncc(Cl)c(Cl)c2=O)c1C,45.8,3.6,-9.0,-11.8,52.6*,-13.6,i
Cc1cc2c(c(=O)n1Cc1cccnc1)C(c1cccs1)C(C#N)=C(N)O2 (stereo unspecified),-0.9,4.6,3.2,-0.1,11.4,-3.9,nt
Cc1ccc2c(C)c(C(=O)N3CCCCC3CO)oc2c1C (stereo unspecified),nt,-1.2,nt,nt,nt,nt,nt
Cc1ccc2nc3c(cc(C#N)c(=N)n3CC3CCCO3)c(=O)n2c1 (stereo unspecified),nt,nt,10.8,42.1,nt,nt,nt
O=C(N/N=C/c1ccncc1)c1ccc(NC(=O)c2ccc(Cl)cc2)cc1,8.8,nt,-3.0,-6.9,57.9*,-0.3,i
COc1ccc(C)cc1NC(=O)CSc1nc(=O)n(CCCN2CCOCC2)c2c1CCCC2,nt,2.7,nt,nt,nt,nt,nt
CC(=O)N1N=C(c2cccs2)CC1c1cccs1 (stereo unspecified),-1.0,-0.1,-0.1,1.3,12.0,-1.2,nt
O=C(Nc1ccc(O)c(-c2nc3ccccc3s2)c1)c1cccs1,0.9,1.3,-8.1,-43.0,0.5,2.6,nt
CCn1cnc2cc(NCc3ccc(OC)cc3)ccc21,0.2,9.9,20.6,8.3,-18.0,-0.6,nt
COc1cc([N+](=O)[O-])ccc1NC(=O)C[n+]1cccc(C)c1,-0.2,-2.2,2.5,4.6,-0.2,-2.4,nt
O=C(Nc1cccc(-c2nc3cccnc3s2)c1)c1ccc(Cl)nc1,1.1,0.2,-2.1,-3.3,87.4*,-4.2,i
SMILES,L929 necroptosis,RanGTP-Imp inh,Runt-CBFb FRET,Runt-SMMHC FRET,Hck Nef HTS,TNF necrop inh,Hck Nef conf
N#CC1=C(N)Oc2cc(N)ccc2C1C1CCCCC1 (stereo unspecified),-1.0,96.6*,50.5*,81.6*,50.7*,-6.6,i
CCN1C(=O)/C(=C\c2cn(-c3ccccc3)nc2-c2cccnc2)SC1=S,0.7,5.7,-4.4,-15.9,59.9*,-0.8,i
Cc1cccc2c(SCC(=O)NCC3CCCO3)nc(-c3ccc(F)cc3)nc12 (stereo unspecified),0.3,0.5,0.7,0.1,87.9*,-3.0,i
COC(=O)c1cc(-c2ccccc2)n[nH]1,5.8,-2.5,2.2,2.0,6.6,-1.3,nt
O=C1CSC(=S)N1/N=C/c1ccc(Cl)c([N+](=O)[O-])c1,-0.2,7.1,12.2,-6.0,80.2*,0.3,+
O=C(N/N=C/c1cccc([N+](=O)[O-])c1)c1ccc(Br)cc1,4.2,3.2,nt,nt,24.1,-1.1,nt
COc1ccccc1NC(=O)c1cc2c(s1)-c1ccccc1S(=O)(=O)C2,1.8,-1.9,-1.1,-2.0,52.2*,-1.6,i
O=C(NC(=O)c1ccccc1Cl)Nc1ccc(-c2cnco2)cc1,1.5,7.3,-1.8,-1.9,70.2*,0.0,i
Cc1cc(OCC(=O)N(Cc2ccccc2)C2CCS(=O)(=O)C2)ccc1Cl (stereo unspecified),nt,-0.4,nt,nt,nt,nt,nt
Cn1c(COc2ccc(Br)cc2)nnc1SC1CCc2ccccc2C1=O (stereo unspecified),0.5,-1.5,1.0,-3.6,51.0*,3.6,i
CCOC(=O)C1=NOC(C(=O)NN(C)c2ncc(C(F)(F)F)cc2Cl)C1 (stereo unspecified),1.6,-0.7,-0.7,1.3,60.4*,0.8,i
CCc1nc2ccc(C(=O)N3CCN(c4ccccc4)CC3)cc2nc1CC,nt,5.4,nt,nt,nt,nt,nt
CC(C)C(C(=O)O)N1C(=O)/C(=C/C=C/c2ccco2)SC1=S (stereo unspecified),0.7,-4.5,24.5,11.7,83.1*,-4.5,i
N#Cc1ncn(-c2ccc(Oc3ccccc3)cc2)c1N,1.8,-0.3,-0.8,-3.2,73.6*,-0.7,i
O=C(O)/C(=C\c1ccc2ccccc2c1)c1cccc2ccccc12,nt,3.4,nt,nt,nt,nt,nt
CCC(=C(c1ccc(OC)cc1)c1ccc(OC)cc1)c1cn(CC(O)CN2CCN(C)CC2)c2ccccc12 (stereo unspecified),8.6,nt,-0.6,-0.4,111.2*,-6.0,i
O=C(Nc1cccc(C(F)(F)F)c1)c1cc[n+]([O-])cc1,nt,1.0,nt,nt,nt,nt,nt
O=C1/C(=C/C=C/c2ccco2)SC(=S)N1c1ccc(O)cc1,-1.1,-2.9,29.2,4.4,97.7*,-8.3,+

# Bioassay records (PubChem)
